Screen size: about 2,300 compounds; about 120 (5.2%) were called active.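 Rule for the calls: active = mean activation above the mean of DMSO-only wells plus 3 SD (cut at about 0.5% in these data); inactive = the rest.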 These entries were drawn from the full list.

The target of this test is Mu-type opioid receptor (Homo sapiens) (UniProt P35372). Nature of the test: mu opioid receptor activation, arrestin complementation – cell-based, luminescence, single concentration, counter-screen for mouse HTR2A agonist project, confirmation (AID 624380). As to conditions: U2OS OPRM1 beta-arrestin PathHunter, at 9.3 µM, active compounds read high, DMSO 0%, DAMGO 9.3 µM 100%. The procedure, abridged: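 system = U2OS cells, OPRM1–beta-arrestin fragment complementation | also added = DAMGO reference agonist, 9.3 µM | schedule = 3 h compound treatment, 37 °C, 1 h room-temperature reagent step | measured by = chemiluminescence from reconstituted beta-galactosidase after detection reagent addition | read-out = percent activation scaled between DMSO-only and DAMGO-treated well medians | repeats = three replicate wells per compound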
Chain of Mu-type opioid receptor (Homo sapiens) (P35372 whole entry, looked up, the tested form may be a part): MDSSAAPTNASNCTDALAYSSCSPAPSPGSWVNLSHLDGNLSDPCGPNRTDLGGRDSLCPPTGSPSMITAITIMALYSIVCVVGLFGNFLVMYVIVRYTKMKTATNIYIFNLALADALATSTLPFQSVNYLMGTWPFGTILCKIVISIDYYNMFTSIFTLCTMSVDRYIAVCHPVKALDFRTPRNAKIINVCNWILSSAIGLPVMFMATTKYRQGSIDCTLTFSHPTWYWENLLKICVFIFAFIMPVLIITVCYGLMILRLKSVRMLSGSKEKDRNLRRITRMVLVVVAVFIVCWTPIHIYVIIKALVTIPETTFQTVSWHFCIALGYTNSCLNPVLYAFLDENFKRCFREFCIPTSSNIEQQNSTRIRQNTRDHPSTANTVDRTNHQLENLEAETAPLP
Background: The purpose of a counterscreen is to sort out artefacts and off-target activity.
`C=CCn1c(=NC(=O)c2cccs2)sc2cc(NC(C)=O)ccc21`: the activation is 0.46% (inactive).

In the case of `O=C(c1ccco1)N1CCN(CCOc2ccccc2)CC1`, the activation is -0.48% (inactive). Turning to `Cc1oc2cc(Br)c(O)c(Br)c2c1C(=O)c1ccccc1`, the activation was -0.51% (inactive). `COc1ccc(C2c3[nH]c4ccccc4c3C[C@H]3C(=O)N(CC(C)C)CC(=O)N23)c(OC)c1` (stereo not given in full): the activation was -0.31% (inactive). The value for `O=C(O)C1C2C=CC(O2)C1C(=O)NCCc1cccc(Cl)c1` (stereo not given) was -0.74% (inactive); that for `O=C(Nc1cc(=O)[nH]c2ncnn12)c1ccccc1Cl` was -0.64% (inactive). The value for `CC(=O)N1c2ccc(S(=O)(=O)N3CCC(C(=O)NC4CCCCC4C)CC3)cc2CC1C` (stereo not given) was -0.74% (inactive); that for `CN(C)[C@@H]1C(=O)C(C(N)=O)=C(O)[C@@]2(O)C(=O)C3=C(O)c4c(O)ccc(Cl)c4[C@@H](O)[C@H]3C[C@@H]12` was -0.63% (inactive).

Regarding `OCC1(Cc2ccccc2)CCN(Cc2cc3ccccc3o2)CC1`, the activation is 0.94% (active). To `Cc1ccc2nc(-c3ccncc3)cc(C(=O)Nc3ccncc3)c2c1` belongs 3.9% (active). Take `COc1ccc(N2CC(C(=O)NCCN3C(=O)S/C(=C\c4cccnc4)C3=O)CC2=O)c(OC)c1` (stereo not given): the activation was -0.55% (inactive).

Turning to `Nc1c(N(Cc2ccco2)C(=O)c2cccc(F)c2)c(=O)[nH]c(=O)n1Cc1ccccc1`, the activation is -0.45% (inactive). To `COc1cccc(OC)c1OCCN1CCN(C(=O)c2ccco2)CC1` belongs -0.41% (inactive); to `Cc1[nH]c2ccccc2c1CCN(Cc1cccs1)C(=S)NC(C)(C)C`, -0.25% (inactive); to `COC(=O)c1cc(N2CCNCC2)nc2ccccc12`, -0.87% (inactive).

On to `Oc1ccc(CN2CCN(c3ncccn3)CC2)cc1`, for which the activation was -0.36% (inactive). To `CCCC(=O)N=c1sc2cccc(F)c2n1C` belongs -0.39% (inactive); to `Cn1c2c(c(=O)n(C)c1=O)C(c1ccc(O)cc1)Nc1ccccc1O2` (stereo not given), -0.51% (inactive). As to `COc1ccc2[nH]cc(CCN3C(=O)c4ccc(C(=O)O)cc4C3=O)c2c1`, the activation is -0.57% (inactive). The value for `O=C(Nc1ccc2c(c1)[C@@H]1C[C@@H](CC(=O)N3CCCCC3)O[C@@H](CO)[C@@H]1O2)NC1CCCCC1` was -0.54% (inactive); that for `O=C1CCc2cc(S(=O)(=O)N3CCC(C(=O)NCc4ccccc4Cl)CC3)ccc2N1` was -0.62% (inactive); that for `CC(C)c1cc(C(=O)O)on1` was -0.13% (inactive).

As to `Cc1c(C(=O)NCC2CC2)sc(=O)n1Cc1cccc(F)c1`, the activation is -0.53% (inactive). With `CCOC(=O)[C@]12CCCC=C1N(Cc1ccc3c(c1)OCO3)C(=O)[C@H](CC(=O)NCc1cccs1)C2`, the activation is -0.19% (inactive).

As to `COc1cccc(NC(=O)CSc2nnc(-c3cccnc3)o2)c1`, the activation was -0.3% (inactive).

Take `NNc1cccc(C=Cc2ccccc2)cc1=O`: the activation was 0.48% (inactive). The value for `CC1(Cc2cccc(C#N)c2)C(=O)Nc2ccc(-c3cccc(C(F)(F)F)c3)cc21` (stereo not given) was -0.07% (inactive). `O=C(Cc1ccsc1)N1CCN(S(=O)(=O)c2cc(C(F)(F)F)cc(C(F)(F)F)c2)CC1`: the activation was -0.45% (inactive). To `COc1ccccc1CN1CCN(Cc2cc(OC)c(OC)cc2OC)CC1` belongs -0.5% (inactive).

Take `N#CCSc1nn(-c2ccc(F)cc2)c(=S)s1`: the activation is -0.5% (inactive). For the molecule `CSc1nsc(SCC(=O)Nc2cc(C(=O)O)ccc2C)n1`, the activation is -0.51% (inactive). To `O=C1CC(c2cccc(Cl)c2)CC(O)=C1C=Nc1ccccc1` (stereo not given) belongs -0.61% (inactive).

As to `O=S(=O)(c1ccc(OCC(O)CN2CCN(c3ccccc3Cl)CC2)cc1)N1CCOCC1` (stereo not given), the activation was -0.67% (inactive). With `CCn1cc(C(=O)OCC(=O)Nc2cccc(C)c2)c(=O)c2ccc(C)nc21`, the activation was -0.4% (inactive).

Consider `O=C(OCC(=O)N1CCOCC1)c1ccc2ccccc2c1`, for which the activation was -0.5% (inactive). To `CSc1ncnc2c1ncn2CCCNCc1cccs1` belongs -0.51% (inactive); to `COc1ccc(NS(=O)(=O)c2cc(C(=O)Nc3ccccc3C(=O)O)ccc2C)cc1`, -0.47% (inactive); to `Cc1ccccc1CSCC(=O)NC(=O)NC(C)(C)C`, -0.45% (inactive). The value for `O=C(NCCCN1CCN(c2ccccc2F)CC1)C1CCC(=O)N1C1CCCCC1` (stereo not given) was -0.51% (inactive); that for `COc1ccc(-c2nc3cc([N+](=O)[O-])ccc3o2)cc1OC` was 0.11% (inactive); that for `N#Cc1c(NC(=O)CCCl)sc2c1CCCCC2` was -0.23% (inactive). With `O=C(O)c1ccc(S(=O)(=O)N2CCC(Cc3ccccc3)CC2)cc1`, the activation was -0.67% (inactive). The value for `Cc1cc(C)n(S(=O)(=O)c2cccc([N+](=O)[O-])c2)n1` was -0.31% (inactive); that for `C[C@@H]1ON(C)[C@H]2C[C@H]3c4cc(N5CCN(C)CC5)ccc4CCN3C(=O)[C@@H]12` was -0.06% (inactive); that for `C=C1C(=O)OC2C1CCC(C)=CCCC1(C)OC21` (stereo not given) was -0.63% (inactive).

Take `CCn1c(SCC(=O)N2CCCC2=O)nc2ccccc21`: the activation was -0.43% (inactive). For `COCCN(Cc1cc2cc3c(cc2nc1Cl)OCO3)C(=O)c1cccc(C)c1`, the activation is -0.33% (inactive). The value for `Cc1ccc(S(=O)(=O)N2CCN(c3ncnc4ccccc34)CC2)cc1` was 0.43% (inactive); that for `COC(=O)Cn1nc(-c2ccccc2)c2cc(Cl)ccc21` was -0.43% (inactive).

With `COc1ccc(/C(=N\O)c2nccc3cc(OC)c(OC)cc23)cc1OC`, the activation was -0.42% (inactive). For the molecule `Cc1ccc(NC(=O)CSc2nnc(COc3ccccc3C)o2)cc1`, the activation was -0.2% (inactive). With `CCCCn1c(N)c(N(CC(C)C)C(=O)CSc2ccc([N+](=O)[O-])cc2)c(=O)[nH]c1=O`, the activation is -0.28% (inactive).

Regarding `CNCC(O)c1ccc(O)c(O)c1` (stereo not given), the activation was -0.22% (inactive). Take `CCOCCCNC(=O)Cc1cc(=O)[nH]c(=O)[nH]1`: the activation is -0.49% (inactive).

`O=C(c1ccncc1)N1CCN(c2ccc3ccccc3n2)CC1`: the activation is 0.53% (active). As for `Cc1cccnc1C(NC(=O)C1CCN(Cc2ccc(Cl)c(Cl)c2)CC1)c1ccc(Cl)cc1` (stereo not given), the activation was -0.69% (inactive). The value for `N/C(=N\S(=O)(=O)c1cc(C(F)(F)F)cc(C(F)(F)F)c1)c1cccs1` was 0.39% (inactive); that for `O=C(CNCc1cccs1)Nc1cc(S(=O)(=O)N2CCCC2)ccc1Cl` was -0.34% (inactive); that for `FC(F)(F)COc1nc(N2CCCCC2)nc(N2CCNCC2)n1` was -0.49% (inactive). For the molecule `C/C(=N\NC(=O)COc1c(C)cccc1C)c1cccs1`, the activation was -0.05% (inactive).

On to `Cc1ccc2c(c1)NCC(C(=O)NC1CCC(C)CC1)O2` (stereo not given), for which the activation was -0.52% (inactive).

As for `CO/N=C/CC(=O)c1ccc(OC)cc1`, the activation is -0.34% (inactive).

For `COc1ccc(CNC(=O)c2ccc(NS(=O)(=O)c3ccc4[nH]c(=O)[nH]c4c3)cc2)cc1OC`, the activation is -0.74% (inactive). The value for `Cc1cc([N+](=O)[O-])ccc1NC1CCCC1` was 0.02% (inactive); that for `CCCN(CCc1ccccc1)C1CCc2c(O)cccc2C1` (stereo not given) was 0.3% (inactive). For `Cc1cc(C(=O)OCC(=O)N2c3ccccc3NC(=O)C2(C)C)c(C)n1-c1ccccc1`, the activation is -0.15% (inactive).

With `CC(Nc1ccccc1)c1cccnc1` (stereo not given), the activation is -0.58% (inactive). In the case of `Nc1cc(C(=O)N2CCN(c3ccccc3Cl)CC2)ccc1N1CC2CC(C1)c1cccc(=O)n1C2` (stereo not given), the activation was -0.61% (inactive). Regarding `O=C(Cc1ccccc1)n1nc(-c2ccccc2)nc1NCc1ccco1`, the activation is 0.54% (active). With `CCOc1ccc(/C(O)=C2\C(=O)C(=O)N(c3ccc(OC)cc3)C2c2ccccc2[N+](=O)[O-])cc1` (stereo not given), the activation was -0.58% (inactive). The value for `COC(=O)[C@]12CCCCC=C1N(CCC1=CCCCC1)C(=O)[C@H](CC(=O)NCC1CCCCC1)C2` was -0.46% (inactive); that for `CCOC(=O)/C=c1\s/c(=C\c2ccccc2OC)c(=O)n1CC(=O)N1CCOCC1` was -0.62% (inactive); that for `COc1ccc2c(Cl)c(-c3nnco3)sc2c1` was -0.41% (inactive). To `CC(=O)c1ccc(OCC(=O)N(C)C2CCS(=O)(=O)C2)cc1` (stereo not given) belongs -0.71% (inactive). To `O=C(COC(=O)c1cc(S(=O)(=O)N2CCOCC2)ccc1F)NC1CC1` belongs -0.39% (inactive); to `C/C(=N\NC(=S)NC1CCCCC1)c1ccc(C)o1`, -0.73% (inactive). `Cc1cccc(CN2CCN(C3CN(Cc4cn(Cc5cc(C)cc(C)c5)nn4)S(=O)(=O)C3)CC2)c1` (stereo not given): the activation was -0.64% (inactive). To `CCOC(=O)c1cc(-c2ccccc2C)n(Cc2cc(C)no2)n1` belongs -0.46% (inactive); to `O=C(Nc1cccc2cccnc12)c1ccc2sc([C@H]3C[C@H](O)[C@@H](CO)O3)nc2c1`, 0.15% (inactive). The value for `CCCCC(CC)CNC(=O)CCCCn1c(=O)[nH]c2ccsc2c1=O` (stereo not given) was -0.47% (inactive).

Turning to `COC(=O)[C@@]1(Cc2ccc(F)cc2)[C@H]2c3cc(C(=O)N(C)C)n(CCc4c[nH]c5ccc(OC)cc45)c3C[C@H]2CN1C(=O)c1ccccc1`, the activation is -0.5% (inactive). To `Cc1ccc(NC(=O)CCOc2ccccc2)cc1S(=O)(=O)Nc1ccccc1Cl` belongs -0.34% (inactive); to `Cc1ccc(C(=O)N/C(=C/c2cccs2)C(=O)N2CCCCC2)cc1`, -0.51% (inactive); to `O=C(NCc1ccco1)c1cccn2c(=O)c3c4c(sc3nc12)CCCC4`, -0.39% (inactive). For the molecule `CCCCNc1c(-c2cccc(Sc3ccc(OC)cc3)c2)nc2ccccn12`, the activation was -0.06% (inactive).

For `CC(C)Oc1ccccc1C(=O)NC(CO)C(=O)O` (stereo not given), the activation is -0.52% (inactive). The value for `Fc1ccc2[nH]c3c(N4CCSCC4)ncnc3c2c1` was 1.59% (active). To `COc1ccccc1Nc1nnc(SC(C)C(=O)NC2CC2)s1` (stereo not given) belongs -0.47% (inactive). Consider `COC(=O)CC(=O)N1CCN(c2ccc(Cl)c(Cl)c2)CC1`, for which the activation was -0.63% (inactive). The value for `COC(=O)c1ccc(CSc2nnc(NC(C)C)s2)cc1` was -0.75% (inactive); that for `Cc1cccc(CN2CCN(C3CN(Cc4ccccc4)S(=O)(=O)C3)CC2)c1` (stereo not given) was -0.55% (inactive); that for `Cc1ccc(CN2CCN(c3ncccn3)CC2)c(C)c1` was -0.26% (inactive).

As for `CS(=O)(=O)c1ccc2nc(NC(=O)C3CCCCC3)sc2c1`, the activation was -0.72% (inactive). The value for `COc1ccc(/C=N/Nc2ccccc2C(=O)O)cc1` was 0.45% (inactive). In the case of `COc1ccc(C(C)=O)cc1COC(=O)Cn1cnc2ccccc2c1=O`, the activation is 0.31% (inactive).

(Values after PubChem BioAssay AID624380 (The Scripps Research Institute Molecular Screening Center, 2012).)
